The source made the active and inactive calls.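 The calls were made as follows, unless noted: active = a full or partial loss of lipid-probe fluorescence in the fish gall bladder, intestine or both, judged by eye; inactive = no fluorescence loss, or compound toxic to the fish.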

The results in this text go back to PubChem BioAssay.

Test [1] can be described thus: inhibitors of TNFa-induced NFkB p65 translocation, primary screen, imaging, HUVEC, MLSMR starter and 10KST1 sets (AID 438;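 active = inhibition above 20% together with a positive visual image hit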;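 also: compound added about 3h40 before a 20 min TNFalpha stimulation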;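 as to inhibition: signal is the nuclear over cytoplasmic p65 intensity ratio per well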). The settings on record: HUVEC TNFa-induced p65 nuclear translocation; cell count: measured here: nuclei count (cytotoxicity indicator), at 2.08 µM; inhibition: at 2 µM, stronger effect = higher value, 0% TNFa-plus-vehicle, 100% no-TNFa wells.
A short description of test [2]: endothelial E-selectin expression blockers – imaging, HUVEC, immunofluorescence, MLSMR starter and 10KST1 sets, primary screen (AID 487;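 active = visually confirmed hit in the image check and inhibition above 20%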;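 as to inhibition: signal is fraction of cell area covered by stained E-selectin grains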;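 as to nuclei count: 100% = median nuclei count of all wells on the same plate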). The settings on record: HUVEC TNFalpha-induced E-selectin immunofluorescence imaging, at 2 µM; inhibition: stronger effect = higher value; nuclei count: measured here: cell number, toxicity.
Test [3] can be described thus: Primary imaging screen for DUSP6 inhibitors that restore phospho-Erk in transfected HeLa cells, chemical complementation (AID 609;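 active = compounds giving at least 50% inhibition in the cell-based MKP-3 phosphatase rescue imaging test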;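 as to inhibition: phospho-Erk level distribution per well compared with pooled transfected vehicle control wells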). The settings on record: HeLa MKP-3 transfected, phospho-Erk imaging KS statistic, at 10 µM, cells stimulated with TPA for 15 min.
Test [4] has as its target Dual specificity protein phosphatase 6 (Homo sapiens) (UniProt Q16828). Described as above. The note with it: HeLa MKP-3 transfected, phospho-Erk imaging KS statistic; at 10 µM; stronger effect = higher value; cells stimulated with TPA for 15 min.
Test [5] concerns the target Voltage-gated potassium channel subunit beta-2 (Rattus norvegicus) (UniProt P62483). Kind of test: inhibitors of rat Kvbeta2 reductase activity – biochemical, NADPH fluorescence, primary screen (AID 622;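 active = fluorescence slope higher than the sample average by over 3 SD, cut at about -0.22 in these data, passing the limit was not always enough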;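 also: slope of raw intensity against log time taken from 70 to 1610 s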). The settings on record: recombinant KvBeta, 4-cyanobenzaldehyde reduction, at 10 µM, stronger effect = higher value.
Test [6] has the same target. Kind of test: enhancers of rat Kvbeta2 NADPH turnover – biochemical, NADPH fluorescence, primary screen (AID 623;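 active = NADPH fluorescence slope more negative than the mean of all samples by about 3 SD, 99.7% confidence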;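 also: fluorescence intensity change per second fitted from 20 to 320 s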). The note with it: Recombinant KvBeta, NADPH fluorescence decrease slope, 10 min; at 10 µM; stronger effect = lower value.
Test [7] has as its target Alpha-2C adrenergic receptor (Homo sapiens) (UniProt P18825). Briefly: compounds altering alpha2C-coupled GIRK flux – cell-based, HEK293 alpha2C/GIRK1/2, thallium flux, primary screen (AID 624;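 active = fluorescence slope after compound addition differing from the mean of all screened samples at 99.7% confidence, in either direction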;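 also: slope of fluorescence ratio to pre-addition baseline per second over 15 to 24 s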). The note with it: thallium flux BTC fluorescence, at 10 µM, actives lie on both sides.
The nature of test [8]: inhibitors of larval lipid processing in zebrafish, primary screen, whole organism, PED6 fluorescence, gall bladder and intestine (AID 686).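 Also: larvae 5 to 7 days old with five fish per well; signal comes from phospholipase A2 cleavage of quenched PED6 carried via bile; overnight exposure to compound and PED6 before scoring.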 The settings on record: Zebrafish larvae PED6 lipid processing, fluorescence scoring; screened at 20 µM (by protocol). The essentials:
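System: live zebrafish larvae aged 5-7 days, whole organism; measure: graded gall bladder and intestinal fluorescence inhibition per well; incubation: overnight exposure; reagent: ingested quenched lipid PED6 at 100 nM; signal: By-eye fluorescence microscopy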

The nature of test [9]: loss of swimming-algae plug formation – whole organism, Chlamydomonas reinhardtii, WT vs cilia-less mutant, absorbance, 96-well, primary screen (AID 463189;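 active = inhibition at or above 50% relative to wild type and mutant plate controls; inactive = inhibition below 50%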;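 also: 0% = wild type cc124 cells in DMSO and 100% = ciliumless bld1 mutant cells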). The settings on record: Chlamydomonas reinhardtii gravitaxis, OD600 absorbance, 2 days; at 10 µM; stronger effect = higher value.
[10] abbreviates: measured here: cell density z-score.
Where [11] appears, read: measured here: nuclear c-Myc green intensity z-score.
Setting [12] is: measured here: nuclear pErk red intensity z-score, stronger effect = higher value.

Sequence of Voltage-gated potassium channel subunit beta-2 (Rattus norvegicus) (P62483 whole entry, looked up): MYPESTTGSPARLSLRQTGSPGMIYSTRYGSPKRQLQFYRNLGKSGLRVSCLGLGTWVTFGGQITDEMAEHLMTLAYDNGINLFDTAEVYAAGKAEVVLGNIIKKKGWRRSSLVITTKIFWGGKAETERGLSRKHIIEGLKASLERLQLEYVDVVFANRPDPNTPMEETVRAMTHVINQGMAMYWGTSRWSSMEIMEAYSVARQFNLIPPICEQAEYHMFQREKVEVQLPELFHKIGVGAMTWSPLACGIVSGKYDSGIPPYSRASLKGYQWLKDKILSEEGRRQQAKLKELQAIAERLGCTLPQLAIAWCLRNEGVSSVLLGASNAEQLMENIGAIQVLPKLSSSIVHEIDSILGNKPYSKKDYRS
Sequence of Dual specificity protein phosphatase 6 (Homo sapiens) (Q16828 whole entry, looked up): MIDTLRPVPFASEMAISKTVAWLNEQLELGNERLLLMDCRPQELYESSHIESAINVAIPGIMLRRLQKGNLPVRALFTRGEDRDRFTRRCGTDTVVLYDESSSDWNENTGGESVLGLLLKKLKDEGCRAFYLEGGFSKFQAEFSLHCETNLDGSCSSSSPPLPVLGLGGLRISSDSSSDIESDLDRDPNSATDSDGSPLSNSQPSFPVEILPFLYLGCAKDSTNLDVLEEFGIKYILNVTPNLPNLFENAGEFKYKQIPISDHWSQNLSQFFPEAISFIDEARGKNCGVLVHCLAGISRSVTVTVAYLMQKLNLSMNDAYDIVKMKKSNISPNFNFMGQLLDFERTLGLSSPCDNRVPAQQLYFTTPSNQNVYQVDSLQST
Sequence of Alpha-2C adrenergic receptor (Homo sapiens) (P18825 whole entry, looked up): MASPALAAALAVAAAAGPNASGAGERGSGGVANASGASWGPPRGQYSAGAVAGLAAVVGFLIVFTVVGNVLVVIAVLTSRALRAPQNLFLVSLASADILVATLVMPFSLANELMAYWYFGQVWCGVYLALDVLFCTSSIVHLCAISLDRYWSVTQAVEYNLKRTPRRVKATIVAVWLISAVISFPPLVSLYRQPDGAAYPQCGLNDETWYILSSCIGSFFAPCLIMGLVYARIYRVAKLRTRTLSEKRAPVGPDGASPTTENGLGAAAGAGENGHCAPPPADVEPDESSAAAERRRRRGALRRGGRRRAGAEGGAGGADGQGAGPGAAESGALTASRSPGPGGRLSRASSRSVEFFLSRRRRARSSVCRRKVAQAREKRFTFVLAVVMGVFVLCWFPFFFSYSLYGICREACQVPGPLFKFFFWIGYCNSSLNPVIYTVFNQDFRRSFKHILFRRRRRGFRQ

A word on the inhibition: it is the change of the read-out against control, counted positive when it falls. With `O=S(CCc1ccncc1)Cc1ccccc1` (stereo unspecified), the cell count in test [1] is 337. Also, the inhibition is -23.4% (inactive) in test [1], -114% (inactive) in test [2], -14% (inactive) in test [4] and -11.4% (inactive) in test [9]. The same compound registered a nuclei count in [2] of 140%. In addition, the z-score in test [3] (setting [10]) is -0.83; in [3] (setting [11]), 1.38; in test [3] (setting [12]), 2.01. In addition, in [5], the fluorescence slope is -0.427 (inactive). Further, the NADPH fluorescence slope in test [6] is -0.000147 (inactive). Further, the slope in test [7] was 0.00701 (inactive). Besides, the compound was called inactive in test [8].
Consider `COCCOC(=O)C1=C(C)OC(N)=C(C#N)C1c1ccco1` (stereo unspecified), for which the cell count in [1] was 364. Moreover, the inhibition in test [1] is -7.8% (inactive); in test [2], -269% (inactive); in test [4], -13.5% (inactive); in test [9], 20.2% (inactive). In addition, the nuclei count in [2] is 165%. Besides, the z-score in [3] (setting [10]) is -0.623; in [3] (setting [11]), -0.763; in [3] (setting [12]), 1.29. Further, in test [5], the fluorescence slope was -0.406 (inactive). For the same compound, the NADPH fluorescence slope in test [6] is -4.7e-05 (inactive). Besides, the slope in test [7] was 0.00481 (inactive). Also, in test [8], the call was inactive.
On to `CN1CCN(CCCCOc2ccc(F)cc2)CC1`, for which the cell count in [1] is 488. Besides, the inhibition in test [1] was -6.3% (inactive); in test [2], -39.9% (inactive); in test [4], 7.48% (inactive); in [9], 30.4% (inactive). The compound further showed a nuclei count in test [2] of 114%. In addition, the z-score in test [3] (setting [10]) is 1.94; in test [3] (setting [11]), -1.66; in test [3] (setting [12]), 1.15. In test [5], the fluorescence slope is -0.483 (inactive). Also, the NADPH fluorescence slope in [6] is -0.00016 (inactive). Also, the slope in test [7] was 0.00459 (inactive). Moreover, the compound was called inactive in test [8].
`CN(C)CCCN1C(=O)C(O)=C(C(=O)c2cc3ccccc3o2)C1c1ccccc1` (stereo unspecified): in [1], the cell count is 454. The inhibition is 2.5% (inactive) in [1], -61.8% (inactive) in test [2], 6.04% (inactive) in test [4] and -3.04% (inactive) in test [9]. Moreover, in [2], the nuclei count amounted to 132%. Further, the z-score is -0.256 in test [3] (setting [10]), 0.437 in test [3] (setting [11]) and -0.536 in [3] (setting [12]). Further, in [5], the fluorescence slope was -0.418 (inactive). Moreover, the NADPH fluorescence slope in test [6] is -5.3e-05 (inactive). In addition, in [7], the slope was 0.00564 (inactive). For the same compound, the compound was called inactive in [8].
Regarding `CCOC(=O)C1=C(CSc2nc(-c3ccncc3)ccc2C#N)OC(N)=C(C#N)C1c1cccnc1` (stereo unspecified), the cell count in test [1] was 701. Besides, the inhibition in test [1] is -10.4% (inactive); in [2], 45.7% (inactive); in [4], -8.95% (inactive); in test [9], -5.64% (inactive). This compound also showed a nuclei count in test [2] of 173%. The z-score is -0.622 in [3] (setting [10]), 0.296 in test [3] (setting [11]) and 2 in test [3] (setting [12]). Moreover, in [5], the fluorescence slope was -0.283 (inactive). Also, in [6], the NADPH fluorescence slope is -5.8e-05 (inactive). Further, the slope in [7] was 0.00429 (inactive). Besides, in test [8], the compound was classed as inactive.
Take `CCCCCNC(=O)c1c(N)n(/N=C/c2ccco2)c2nc3ccccc3nc12`: in [1], the cell count is 351. In addition, the inhibition in [1] is -5.8% (inactive); in test [2], -71.9% (inactive); in test [4] it was 17.4% (inactive); in test [9], 14.7% (inactive). The compound further came in with a nuclei count in test [2] of 147%. Further, the z-score is 1.49 in test [3] (setting [10]), -0.91 in [3] (setting [11]) and -0.977 in [3] (setting [12]). For the same compound, the fluorescence slope in [5] is -0.416 (inactive). In addition, in [6], the NADPH fluorescence slope was -0.000149 (inactive). In [7], the slope was 0.00624 (inactive). Further, the compound was called inactive in test [8].
For `S=c1[nH]nc(-c2ccco2)n1Cc1ccccc1`, in test [1], the cell count was 367. Further, the inhibition in test [1] is -8.2% (inactive); in [2], -105% (inactive); in [4], 11.9% (inactive); in test [9], -18.5% (inactive). In addition, in test [2], the nuclei count amounted to 110%. For the same compound, the results for the z-score in [3] (setting [10]), in test [3] (setting [11]) and in [3] (setting [12]) were -1.5, 1.31 and -1.88, respectively. The fluorescence slope in test [5] was -0.477 (inactive). Besides, the NADPH fluorescence slope in test [6] is -0.000234 (inactive). Further, the slope in [7] is 0.00534 (inactive). For the same compound, the outcome in test [8] was inactive.
